Dyrk1A ADPGlo = rat Dyrk1A kinase inhibitors, primary screen, biochemical, single point, plate reader | Dual specificity tyrosine-phosphorylation-regulated kinase 1A (Rattus norvegicus), Q63470 | ADP-Glo luminescence, NFATc1 peptide | hit rate 0.43% among 310,000 | inhibition, % at 12.5 µM | AID 504441, 2011;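 also: plate controls were vehicle with enzyme for no effect and no enzyme for full effect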
CDK5 inh = inhibitors of human CDK5/p35 kinase, primary screen, biochemical, single concentration. Cyclin-dependent kinase 5 (Homo sapiens) + Cyclin-dependent kinase 5 activator 1 (Homo …. Recombinant CDK5/p35, ADP-Glo luminescence, 60 min. inhibition, % at 10 µM. hit rate 0.01% among 330,000;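 active = highest replicate inhibition of at least 50% and at least 75% of replicates reaching 50%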;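 also: plate controls were DMSO neutral control for no effect and GW8510 at 10 µM for full effect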
SR-BI uptake up = activators of SR-BI mediated DiI-HDL uptake, primary screen, ldlA[mSR-BI] CHO cells, DiI fluorescence | 3 h; 100 = double the neutral-control signal | activation, % at 12.5 µM | hit rate 0.096% among 320,000 | AID 504775, 2011;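 active = mean replicate activation of at least 60% and every replicate at or above 60%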;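 also: 0% = median plate neutral-control signal and 100% = twice that signal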
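system = CHO ldlA[mSR-BI] cells, LDL receptor-null, SR-BI overexpressing | medium = Ham's F12 with 0.5% BSA, HEPES 25 mM, pH 7.4 | probe or stimulus = DiI-HDL 10 µg/mL | compound dosing = single-point compound dose | incubation = compound exposure 3 h, 37 °C | technique = DiI fluorescence, bottom read | read-out = cell-associated DiI fluorescence as measure of HDL uptake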
dFosB act = activators of delta FosB homodimer, primary screen, biochemical, fluorescence polarization, TAMRA-CDK5 oligo, single point; Protein FosB (Mus musculus), P13346; purified delta FosB; percent of positive-control signal above neutral wells; activation, % at 25 µM; hit rate 0.99% among 340,000;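 active = mean activation above about 17%, with every replicate also reaching it, limit read from the data, passing the limit was not always enough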
SR-BI DiI inh = inhibitors of SR-BI mediated HDL lipid uptake, primary screen, ldlA[mSR-BI] cells, fluorescence, single point; inhibition, % at 12.5 µM; hit rate 0.96% among 320,000; Scavenger receptor class B member 1 (Mus musculus), Q61009; ldlA[mSR-BI] CHO cells, DiI-HDL uptake fluorescence, 3 h;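 active = mean replicate inhibition of at least 70% and a set share of replicates each scoring 70 or more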;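 also: 0% = median of neutral control wells and 100% = median of positive control wells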
Target sequence (Q61009 whole entry, looked up): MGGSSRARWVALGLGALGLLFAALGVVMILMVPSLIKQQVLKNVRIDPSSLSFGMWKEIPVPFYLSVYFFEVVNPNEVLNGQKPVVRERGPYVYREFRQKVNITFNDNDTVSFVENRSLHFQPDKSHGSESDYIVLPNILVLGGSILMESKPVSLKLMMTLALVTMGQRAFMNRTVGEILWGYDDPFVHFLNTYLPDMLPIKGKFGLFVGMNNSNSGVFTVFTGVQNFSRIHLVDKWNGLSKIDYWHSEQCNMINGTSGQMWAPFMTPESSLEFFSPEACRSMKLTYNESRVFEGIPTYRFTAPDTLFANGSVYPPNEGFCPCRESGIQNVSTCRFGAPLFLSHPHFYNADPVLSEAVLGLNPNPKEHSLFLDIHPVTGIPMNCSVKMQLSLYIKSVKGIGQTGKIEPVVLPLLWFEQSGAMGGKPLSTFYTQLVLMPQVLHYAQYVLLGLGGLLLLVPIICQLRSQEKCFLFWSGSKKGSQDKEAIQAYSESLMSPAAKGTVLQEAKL
NSD2 HMT inh = NSD2 histone methyltransferase inhibitors, primary screen, biochemical, AlphaScreen, single concentration, set 2 | hit rate 0.54% among 310,000 | NSD2 peptide methylation, 120 min | inhibition, % at 12.5 µM
* = called active by the depositor; / = not tested or not shown. This is a sample that favours compounds with a hit; in the whole collection about 2.5% have one here. Rule as the data show it, unless noted: active = inhibition above about 50%; inactive = the rest.

SMILES	Dyrk1A ADPGlo	CDK5 inh	SR-BI uptake up	dFosB act	SR-BI DiI inh	NSD2 HMT inh
COc1ccc(NC(=O)c2cccc(NC(=O)c3ccco3)c2)cc1	/	/	/	/	/	2.1
COc1cc2c(cc1NC(=O)c1ccncc1)oc1ccccc12	11.5	-0.4	-77.5	3.9	77.5*	-0.8
COc1ccc(NC(=O)c2cc(-c3ccc(C)o3)nc3ccccc23)cc1OC	-3.6	0.6	-83.0	-6.8	83.0*	2.5
CC1(C(=O)NCCC#N)CCN1C(=O)Cc1ccc(-c2ccccc2)cc1 (centres undefined)	/	/	/	/	/	-3.2
COc1ccccc1/C=N/NC(=O)c1cccc(NC(=O)c2ccccc2C)c1	5.7	0.9	-74.9	-3.7	74.9*	-2.4
O=S(=O)(c1ccc(F)c(F)c1)N1CCCCCCC1	/	/	/	/	/	46.4
CCOc1ccc(/C=N/NC(=O)Cc2csc(Nc3cccc(C(F)(F)F)c3)n2)c(OCC)c1	-1.4	-1.4	-81.1	-3.9	81.1*	0.6
NNC(=O)c1ccc(N2CCc3ccccc32)c([N+](=O)[O-])c1	/	-1.8	-78.6	0.1	78.6*	9.2
Cc1ccc(NS(=O)(=O)c2cccc(C(=O)N/N=C/c3c(C)nn(-c4ccccc4)c3N3CCCC3)c2)c(C)c1	-3.2	-0.1	-74.2	-4.7	74.2*	-0.7
COc1cccc(NC(=O)c2cccc(NC(=O)c3ccco3)c2)c1	/	/	/	/	/	1.4
COCCn1c(=NC(=O)/C=C/c2cccs2)sc2cc(NC(C)=O)ccc21	3.1	0.8	-72.2	3.0	72.2*	-1.4
CCN1CCN(C(=O)/C=C/c2ccc(C(C)C)cc2)CC1	-6.0	0.1	3.1	4.9	-3.1	5.8
O=C(NCCCc1ccccc1)[C@H](CO)NC1(C(=O)NCCc2c[nH]c3ccccc23)CCCCC1	/	/	/	/	/	35.9
CCN(CC)CCNC(=S)Nc1ccc2nc(N3CCN(CC)CC3)cc(C)c2c1	1.8	-5.2	1.9	18.4*	-1.9	34.3
CC(Sc1nc(-c2ccccc2)cc(C(F)(F)F)n1)C(=O)NCCN1CCOCC1 (centres undefined)	-10.8	1.6	-73.4	-6.3	73.4*	1.6
CNC[C@H](Cc1ccccc1)NC[C@@H](Cc1cccc2ccccc12)NCCc1ccc(C)cc1	1.4	0.8	23.3	29.6*	-23.3	/
Cc1nc2ccc(NC(=O)c3cc(Cl)ccc3F)cc2c(=O)[nH]1	/	/	/	/	/	4.4
CC(=O)Nc1ccc(C(=O)N/N=C/c2cc(Br)cc(Br)c2O)cc1	1.0	-0.1	-135.1	96.6*	135.1*	-8.4
NCCc1c(-c2ccccc2)n(-c2ccccc2)c2ccccc12	-1.9	0.7	-3.9	1.1	3.9	60.5*
CC(=O)c1cccc(-c2ccnc3c2CC(C(=O)NCc2ccccc2)O3)c1 (centres undefined)	/	/	/	/	/	-3.7
COc1ccccc1/C=C(\NC(=O)c1ccc(OC)c(OC)c1)C(=O)Nc1cccc([N+](=O)[O-])c1	1.2	-0.1	-74.0	9.4	74.0*	0.3
COCCn1c(SCC(=O)Nc2sc(C)c(C)c2C#N)nnc1-c1ccc(OC)cc1	10.6	-2.4	-35.9	-6.2	35.9	1.4
O=C(c1ccncc1)N1N=C(c2ccc(Br)cc2)CC1c1ccccc1O (centres undefined)	-0.7	-1.5	-75.0	-7.1	75.0*	7.0
O=C(CCCN1C(=O)/C(=C/c2cccs2)SC1=S)Nc1ccccc1O	-6.2	0.3	/	33.6*	/	1.5
CCC(=O)NNc1nc2c(C)cc(C)cc2s1	-4.2	-0.2	-7.7	-5.0	7.7	-0.9
SMILES	Dyrk1A ADPGlo	CDK5 inh	SR-BI uptake up	dFosB act	SR-BI DiI inh	NSD2 HMT inh
Cc1noc(C)c1S(=O)(=O)N1CCCc2nc(-c3ccc(Br)cc3)ccc21	/	/	/	/	/	-1.8
COc1ccc(C(=O)N2CCCC(Nc3ccc(C)c(C)c3)C2)c(OC)n1 (centres undefined)	-4.3	-1.1	-7.2	-5.7	7.2	3.2
O=S(=O)(O)c1cc(O)c2ccc(Nc3ccccc3)cc2c1	-2.8	-16.9	10.8	-12.4	-10.8	104.7*
O=C(CC1SC(N2CCCCC2)=NC1=O)Nc1cccc(C(=O)NCc2ccc(F)cc2)c1 (centres undefined)	3.3	-0.9	-27.5	-8.2	27.5	0.0
Nc1nonc1-c1nc2ccccc2n1CC(=O)NC1CCCC1	-1.5	-0.2	1.7	14.8	-1.7	-2.2
FC(F)(F)c1cccc(N2CCN(C3=Nc4ccccc4Sc4ccccc43)CC2)c1	/	/	/	/	/	0.3
Cc1ccc(NC(=O)CCc2c(C)nn(-c3ccc(N4CCOCC4)nn3)c2C)cc1C	4.1	-5.6	-79.2	-5.7	79.2*	0.2
Cc1ccccc1C(=O)Nc1cccc(C(=O)N/N=C/c2ccccn2)c1	0.2	0.1	-24.3	-11.0	24.3	/
CCC(CC)NC(=O)COn1nnc2ccc(S(=O)(=O)N3CCOCC3)cc21	-2.8	0.1	-8.4	6.4	8.4	-0.6
COc1ccccc1/C=C/C(=O)Nc1cccc(S(=O)(=O)NC2=NCCCCC2)c1	-0.5	0.5	-72.4	-24.7	72.4*	0.7
CN(C)CCCN1C(=O)c2cc3ccccc3cc2C1=O	-9.3	0.1	9.5	11.5	-9.5	3.6
O=C(NNC(=O)c1ccccc1O)c1ccc(Cl)c(S(=O)(=O)N2CCc3ccccc32)c1	13.9	-0.9	-117.4	-8.4	117.5*	1.2
COc1ccc(/C=N/NC(=O)c2cccc(NC(=O)c3ccccc3Cl)c2)c(OC)c1	0.3	0.8	-76.6	4.3	76.6*	-6.2
CCN1C(=O)c2cccc3c(S(=O)(=O)N4CCNCC4)ccc1c23	/	-9.4	-25.4	-1.6	25.4	-1.0
O=C(Nc1ccc([N+](=O)[O-])cn1)c1cc(-c2cccc(Cl)c2)nc2ccccc12	-2.8	1.2	-77.1	5.9	77.1*	-3.1
Cc1c(Cl)cccc1NC(=O)CSC(C)c1nc2ccccc2c(=O)[nH]1 (centres undefined)	-3.9	0.8	/	41.1*	-9.0	-1.7
COC(=O)c1sc2ncn(CC(=O)NCCc3ccc(OC)c(OC)c3)c(=O)c2c1C	2.3	-1.4	-75.8	2.8	75.8*	0.2
COc1cccc(NC(=O)C(=O)NCCCN2CCCC2=O)c1	1.5	-0.1	11.4	-6.9	-11.4	38.8
CCOc1ccc(N2CC(C(=O)NCc3nnnn3-c3ccc(C)c(C)c3)CC2=O)cc1 (centres undefined)	4.9	0.3	-50.9	-4.2	50.9	0.1

Screens: PubChem, Broad Institute
